SMILES strings stand for the structures. A value given as a limit tells only on which side of the number the result lay.

Data set [1] addresses T1, Very long chain fatty acid elongase 6 (Homo sapiens, UniProt Q9H5J4).
T1 sequence (Q9H5J4 whole entry): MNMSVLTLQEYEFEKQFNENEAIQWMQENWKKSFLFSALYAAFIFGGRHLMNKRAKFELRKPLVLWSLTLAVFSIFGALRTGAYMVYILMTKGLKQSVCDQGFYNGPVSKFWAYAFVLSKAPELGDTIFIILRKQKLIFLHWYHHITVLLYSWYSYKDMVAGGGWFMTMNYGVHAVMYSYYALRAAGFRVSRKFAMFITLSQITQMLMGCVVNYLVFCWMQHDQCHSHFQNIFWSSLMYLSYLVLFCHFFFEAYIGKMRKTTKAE
The experiment in a line: Inhibition of human ELOVL6 expressed in african green monkey COS7 cells assessed as palmitoyl-CoA elongation. In kind it is cell-based, COS-7. Put shortly: (§1)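 IC50 against each ELOVL subtype, each with its own fatty acyl-CoA substrate. Human ELOVL6 used palmitoyl-CoA elongation. Radioactive ELOVL6 products were detected with recombinant histidine-tagged ACBP as a probe. Values are mean ± SE, n ≥ 3.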

The target of data set [2] is T2, Very long chain fatty acid elongase 3 (Homo sapiens, UniProt Q9HB03).
T2 sequence (Q9HB03 whole entry): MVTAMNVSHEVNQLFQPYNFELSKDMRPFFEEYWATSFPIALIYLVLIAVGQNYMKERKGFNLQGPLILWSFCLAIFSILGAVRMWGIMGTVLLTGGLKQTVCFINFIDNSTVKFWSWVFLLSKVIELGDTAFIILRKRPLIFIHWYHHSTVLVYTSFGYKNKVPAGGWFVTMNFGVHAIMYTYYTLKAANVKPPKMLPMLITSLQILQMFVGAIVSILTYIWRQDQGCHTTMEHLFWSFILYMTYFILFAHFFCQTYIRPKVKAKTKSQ
In words: Inhibition of human ELOVL3 expressed in african green monkey COS7 cells assessed as stearoyl-CoA elongation. In kind it is cell-based, COS-7. Put shortly:
as §1

Data set [3] deals with T3, Very long chain fatty acid elongase 6 (Mus musculus, UniProt Q920L5).
T3 sequence (Q920L5 whole entry): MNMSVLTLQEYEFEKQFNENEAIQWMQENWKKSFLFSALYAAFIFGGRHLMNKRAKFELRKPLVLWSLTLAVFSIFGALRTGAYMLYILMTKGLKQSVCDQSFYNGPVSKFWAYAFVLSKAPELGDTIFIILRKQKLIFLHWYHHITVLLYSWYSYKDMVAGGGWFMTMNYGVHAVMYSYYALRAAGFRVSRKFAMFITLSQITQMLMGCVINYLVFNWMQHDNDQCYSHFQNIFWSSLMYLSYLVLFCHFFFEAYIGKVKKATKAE
In words: Inhibition of mouse ELOVL6 expressed in african green monkey COS7 cells. In kind it is cell-based, COS-7. Put shortly:
as §1

Data set [4] is described as follows: Drug level in mouse liver at 10 mg/kg, po after 2 hrs. It is filed as ADME, organism-based. More on the design: dose 10 mg/kg, route oral. The following applies: read-out: Drug uptake.
Data set [5] deals with Mus musculus. In words: Inhibition of ELOVL6 activity in po dosed C57BL/6J mouse liver assessed as […] administered 1 hr before [1-14C]palmitic acid measured after 2 hrs. In kind it is functional, organism-based.
A short description of data set [6]: Plasma concentration in mouse at 1 mg/kg, po after 2 hrs. In kind it is ADME, organism-based. The arrangement: dose 1 mg/kg, route oral. A digest of the protocol:
(§2)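 Compound was given orally at 1 mg/kg to mice. Plasma levels were sampled at 2, 4, 8 and 24 h. Values are the mean of n = 3 animals.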

Data set [7] addresses T4, Very long chain fatty acid elongase 3 (Mus musculus, UniProt O35949).
T4 sequence (O35949 whole entry): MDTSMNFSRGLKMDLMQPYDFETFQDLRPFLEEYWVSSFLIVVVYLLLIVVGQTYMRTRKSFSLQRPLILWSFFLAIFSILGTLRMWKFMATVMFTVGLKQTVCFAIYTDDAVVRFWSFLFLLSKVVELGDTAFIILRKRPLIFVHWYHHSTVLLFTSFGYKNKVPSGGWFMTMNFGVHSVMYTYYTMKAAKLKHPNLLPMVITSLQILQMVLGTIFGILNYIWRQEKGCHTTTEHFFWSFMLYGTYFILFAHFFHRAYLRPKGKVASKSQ
In words: Inhibition of mouse ELOVL3 expressed in african green monkey COS7 cells. In kind it is cell-based, COS-7. A digest of the protocol:
as §1

Data set [8] can be described thus: Plasma concentration in mouse at 10 mg/kg, po after 2 hrs. In kind it is ADME, organism-based. More on the design: dose 10 mg/kg, route oral.
Data set [9] addresses T5, Very long chain fatty acid elongase 2 (Homo sapiens, UniProt Q9NXB9).
T5 sequence (Q9NXB9 whole entry): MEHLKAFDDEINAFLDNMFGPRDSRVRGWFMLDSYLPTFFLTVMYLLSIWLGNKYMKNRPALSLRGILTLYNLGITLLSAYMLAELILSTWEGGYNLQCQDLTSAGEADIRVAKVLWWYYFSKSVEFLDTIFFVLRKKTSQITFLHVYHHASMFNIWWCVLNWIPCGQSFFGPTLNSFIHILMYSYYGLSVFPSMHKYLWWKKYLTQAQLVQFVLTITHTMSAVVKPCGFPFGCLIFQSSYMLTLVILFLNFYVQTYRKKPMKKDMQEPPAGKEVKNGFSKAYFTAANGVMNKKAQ
The experiment in a line: Inhibition of human ELOVL2 expressed in african green monkey COS7 cells. In kind it is cell-based, COS-7. Put shortly: as §1

Data set [10] is described as follows: Plasma concentration in mouse at 1 mg/kg, po after 4 hrs. In kind it is ADME, organism-based. The arrangement: dose 1 mg/kg, route oral. Put shortly:
as §2

Data set [11] can be described thus: Plasma concentration in mouse at 1 mg/kg, po after 24 hrs. In kind it is ADME, organism-based. The arrangement: dose 1 mg/kg, route oral. Put shortly: as §2
Data set [12] has as its target T6, Very long chain fatty acid elongase 1 (Homo sapiens, UniProt Q9BW60).
T6 sequence (Q9BW60 whole entry): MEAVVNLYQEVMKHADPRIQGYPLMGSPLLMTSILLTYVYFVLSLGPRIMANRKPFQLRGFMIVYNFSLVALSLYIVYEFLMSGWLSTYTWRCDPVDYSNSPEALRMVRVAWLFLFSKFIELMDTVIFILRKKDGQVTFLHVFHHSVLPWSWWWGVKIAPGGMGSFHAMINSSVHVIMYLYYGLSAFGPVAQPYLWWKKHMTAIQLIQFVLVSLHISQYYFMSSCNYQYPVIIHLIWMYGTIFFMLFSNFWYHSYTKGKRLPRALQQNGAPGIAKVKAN
In words: Inhibition of human ELOVL1 expressed in african green monkey COS7 cells. In kind it is cell-based, COS-7. A digest of the protocol: as §1

A short description of data set [13]: Plasma concentration in mouse at 1 mg/kg, po after 8 hrs. The arrangement: dose 1 mg/kg, route oral. It is filed as ADME, organism-based. A digest of the protocol: as §2
Data set [14] has as its target T7, Very long chain fatty acid elongase 5 (Homo sapiens, UniProt Q9NYP7).
T7 sequence (Q9NYP7 whole entry): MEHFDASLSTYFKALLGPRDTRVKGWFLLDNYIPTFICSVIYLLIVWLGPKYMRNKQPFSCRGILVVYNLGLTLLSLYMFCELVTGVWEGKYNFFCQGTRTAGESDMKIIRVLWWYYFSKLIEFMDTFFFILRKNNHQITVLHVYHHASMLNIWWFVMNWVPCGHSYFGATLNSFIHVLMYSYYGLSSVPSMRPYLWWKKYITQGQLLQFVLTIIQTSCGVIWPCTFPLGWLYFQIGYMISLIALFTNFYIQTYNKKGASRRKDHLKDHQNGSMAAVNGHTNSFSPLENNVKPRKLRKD
The experiment in a line: Inhibition of human ELOVL5 expressed in african green monkey COS7 cells. It is filed as cell-based, COS-7. Put shortly:
as §1

Usually IC50 stands for the concentration that gives 50% inhibition. Consider `Cc1[nH]n(-c2ccccc2)c(=O)c1C1(C(F)(F)F)C(=O)N(c2ccccc2)C2=C1C(=O)CC(C)C2` (stereo unspecified), for which the IC50 in [1] was 704 nM. In the case of `Cc1[nH]n(C2CCCCC2)c(=O)c1C1(C(F)(F)F)C(=O)N(c2ccccc2)C2=C1C(=O)CC(C)(C)C2` (stereo unspecified), the IC50 in data set [1] is more than 10000 nM. As to `Cc1[nH]n(-c2ccc(C#N)cc2)c(=O)c1C1(C(F)(F)F)C(=O)N(c2ccccc2)C2=C1C(=O)CC(C)(C)C2` (stereo unspecified), the IC50 in data set [2] was 1100 nM. Consider `Cc1[nH]n(-c2ccccc2)c(=O)c1C1(C(F)(F)F)C(=O)N(c2ccccc2)C2=C1C(=O)CCC2` (stereo unspecified), for which the IC50 in data set [1] came to 4500 nM. With `Cc1[nH]n(-c2ccc(Cl)cc2)c(=O)c1C1(C(F)(F)F)C(=O)N(c2ccccc2)C2=C1C(=O)CC(C)(C)C2` (stereo unspecified), the IC50 in data set [2] was 221 nM. Turning to `Cc1[nH]n(C(C)C)c(=O)c1C1(C(F)(F)F)C(=O)N(c2ccccc2)C2=C1C(=O)CC(C)(C)C2` (stereo unspecified), the IC50 in data set [1] is more than 10000 nM. Still for that read-out and setting: to `Cc1[nH]n(-c2ccccc2)c(=O)c1C1(C(F)(F)F)C(=O)N(c2ccccc2)C2=C1C(=O)CC(c1ccccc1)C2` (stereo unspecified) belongs 6260 nM. Regarding `Cc1ccc(-n2[nH]c(C)c(C3(C(F)(F)F)C(=O)N(c4ccccc4)C4=C3C(=O)CC(C)(C)C4)c2=O)cc1` (stereo unspecified), the IC50 in data set [2] came to 375 nM.

Turning to `Cc1[nH]n(C)c(=O)c1C1(C(F)(F)F)C(=O)N(c2ccccc2)C2=C1C(=O)CC(C)(C)C2` (stereo unspecified), the IC50 in [1] came out at 2020 nM. As for `CC(C)c1[nH]n(-c2ccccc2)c(=O)c1C1(C(F)(F)F)C(=O)N(c2ccccc2)C2=C1C(=O)CC(C)(C)C2` (stereo unspecified), the IC50 in [1] is more than 10000 nM. On to `Cc1[nH]n(-c2ccc(OC(F)(F)F)cc2)c(=O)c1C1(C(F)(F)F)C(=O)N(c2ccccc2)C2=C1C(=O)CC(C)(C)C2` (stereo unspecified), for which the IC50 is 31 nM in [3]; 194 nM in data set [7]; more than 10000 nM in [9]; more than 10000 nM in data set [12]; 337 nM in data set [2]; more than 10000 nM in data set [14]. Also, the concentration at 2 h turned out to be 50 µM in data set [4], 3.4 µM in data set [6] and 30 µM in [8]. The Activity result in data set [5] is “Dose-dependent effect”. Further, the concentration at 4 h in data set [10] worked out at 2.8 µM. For the same compound, the concentration at 24 h in [11] was determined as 0.4 µM. In addition, the concentration at 8 h in data set [13] was 1.4 µM. For `Cc1[nH]n(-c2ccccc2)c(=O)c1C1(C(F)(F)F)C(=O)N(c2ccccc2)C2=C1C(=O)CC1(CCC1)C2` (stereo unspecified), the IC50 in [1] amounted to 123 nM. With `Cc1[nH]n(-c2ccc(C(C)C)cc2)c(=O)c1C1(C(F)(F)F)C(=O)N(c2ccccc2)C2=C1C(=O)CC(C)(C)C2` (stereo unspecified), in [2], the IC50 came out at 59 nM. Same read-out and setting: the figure for `COc1ccc(-n2[nH]c(C)c(C3(C(F)(F)F)C(=O)N(c4ccccc4)C4=C3C(=O)CC(C)(C)C4)c2=O)cc1` (stereo unspecified) is 503 nM.

(Values after ChEMBL document CHEMBL1138496, “Synthesis and evaluation of a novel indoledione class of long chain fatty acid elongase 6 (ELOVL6) inhibitors” (J Med Chem, 2009).)
